Reference: ChEMBL document CHEMBL5532739, “Competitive Microarray Screening Reveals Functional Ligands for the DHX15 RNA G-Quadruplex” (ACS Med Chem Lett, 2024)
Values belong to the compound of their own block, whether it stands above or below them. The source made the active and inactive calls. The calls are words filed in the database; no cut-off is given here.

How the values were obtained:
Quadruplex RNA [1] = assay: Displacement of Hoechst 33258 from DHX15 rG4 (unknown origin) at 100 uM measured after 15 mins by FID assay relative to control; assay type: nucleic-acid assay
How it was run: (§1)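 Fluorescent intercalator displacement on DHX15 rG4, dose-dependent, using thioflavin T or Hoechst 33258 (groove binder) as probe; displacement measured as loss of probe fluorescence.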

Reticulocyte [2] = assay: Inhibition of DHX15 mRNA translation in rabbit reticulocyte lysate transfected with DHX15-G4-Del-FL at upto 50 uM incubated for 15 mins by firefly luciferase assay; assay type: functional, subcellular; details: Oryctolagus cuniculus
How it was run: (§2)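 Cell-free translation: in vitro transcribed firefly luciferase reporter RNAs carrying DHX15 5' region (WT or G4-deleted) incubated in rabbit reticulocyte lysate with analyte, dose-dependent; luciferase activity as translation read-out; IC50 from dose-response.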

Quadruplex RNA [3] = assay: Displacement of ThT from DHX15 rG4 (unknown origin) at upto 100 uM measured after 15 mins by FID assay relative to control; assay type: nucleic-acid assay; how it was run: as §1
[4] = Inhibition of DHX15 mRNA translation in rabbit reticulocyte lysate transfected with DHX15-G4-WT-FL at upto 50 uM incubated for 15 mins by firefly luciferase assay relative to control; assay type: functional, Oryctolagus cuniculus; details: 0.25 h, up to 50 µM; how it was run: as §2
Quadruplex RNA [5] = assay: Binding affinity to DHX15 rG4 (unknown origin) assessed as dissociation constant measured after 320 secs by SPR analysis; assay type: nucleic-acid assay
Quadruplex RNA [6] = assay: Binding affinity to DHX15 rG4 (unknown origin) assessed as induction of RNA G quadruplex formation by measuring increase in intensity at 4 to 20 uM in presence of KCl by circular dichroism method; assay type: nucleic-acid assay; details: dose 4-20 µM
Quadruplex RNA [7] = assay: Binding affinity to DHX15 rG4 (unknown origin) assessed as thermal stability by measuring change in melting temperature at 50 uM by circular dichroism method; assay type: nucleic-acid assay
How it was run: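 CD thermal melt of DHX15 rG4 with 50 μM analyte present; stabilization reported as ΔTm.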

[8] = Inhibition of DHX15 mRNA translation in rabbit reticulocyte lysate transfected with DHX15-G4-WT-FL incubated for 15 mins by firefly luciferase assay; assay type: functional, subcellular, Oryctolagus cuniculus; how it was run: as §2
[9] = Inhibition of DHX15 mRNA translation in rabbit reticulocyte lysate transfected with DHX15-G4-WT-FL at 10 uM incubated for 15 mins by firefly luciferase assay relative to control; assay type: functional; details: Oryctolagus cuniculus, 0.25 h; how it was run: as §2
Reticulocyte [10] = assay: Inhibition of DHX15 mRNA translation in rabbit reticulocyte lysate transfected with DHX15-G4-Del-FL at 10 uM incubated for 15 mins by firefly luciferase assay; assay type: functional, subcellular; details: Oryctolagus cuniculus; how it was run: as §2

Activity (Quadruplex RNA [1]): 20%
inhibition (Reticulocyte [2]): inactive
Activity (Quadruplex RNA [3]): 50%
Kd (Quadruplex RNA [5]): 12.6 µM
Activity (Quadruplex RNA [6]): Active
ΔTm (Quadruplex RNA [7]): 3.6 °C
IC50 [8]: 22.9 µM
Structure (SMILES): Nc1cc2[nH]c(=O)[nH]c2cc1N1CCCC1
inhibition (INH) [4]: 57%

Kd (Quadruplex RNA [5]): > 100 µM
Structure (SMILES): O=C(O)[C@H]1Cc2ccccc2CN1

Kd (Quadruplex RNA [5]): > 100 µM
Structure (SMILES): O=C(O)[C@@H]1Cc2ccccc2CN1

inhibition (Reticulocyte [10]): inactive
Structure (SMILES): CN(C)c1ccc(Nc2c3ccc(NC(=O)CCN4CCCC4)cc3nc3cc(NC(=O)CCN4CCCC4)ccc23)cc1
inhibition at 10 µM [9]: 67%
